Compound activity (PubChem BioAssay)
The entries come from a sample that favours hits as a whole.
CTSL1 counter: Fasciola hepatica cathepsin L1 inhibitors, primary screen, counter-screen for PFM18AAP inhibitor project, biochemical, QFRET, fluorogenic peptide substrate | recombinant F. hepatica cathepsin L1, Z-Leu-Arg-MCA fluorescence | inhibition, % at 5.96 µM | 300,000 tested, 0.49% active | AID 1906, 2009;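 active means inhibition above the mean of all tested compounds plus 3 SD, set per screening campaign, cut at about 17% in these data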;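 further: 0% = plate median of test compound wells and 100% = 1 µM Z-Phe-Ala-diazomethylketone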
CHOP inhibitor: inhibitors of CHOP promoter induction, primary screen, cell-based, unfolded protein response, luciferase reporter | inhibition, % at 10 µM | 220,000 tested, 3.8% active | CHO-K1 CHOP-promoter luciferase, tunicamycin-induced, 15-18 h;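 active means compounds that reduced the stress-induced luciferase reporter signal by more than about 70% of percent inhibition, limit read from the data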;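 further: 0% = tunicamycin plus vehicle and 100% = wells without tunicamycin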
UPR CHOP act: activators of apoptotic CHOP UPR arm, primary screen, cell-based, CHO-CHOP luciferase reporter, luminescence, uHTS | activation, % at 10 µM | 330,000 tested, 0.34% active | UPR activation; percent of tunicamycin response over DMSO baseline;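 active means at 10 µM dose, activation of 40% or more, normalized to positive control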;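 further: 100% = tunicamycin at 10 µg/mL and 0% = DMSO alone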
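measured by = luciferase luminescence | assay system = CHO-CHOP cells, stable luciferase reporter of PERK-eIF2a-CHOP signalling | amount = 500 reporter cells seeded per well | timing = 6 h compound exposure at 37 °C after overnight seeding | controls = positive tunicamycin 10 µg/mL, negative DMSO alone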
XBP1 UPR activ: activators of adaptive XBP1 UPR arm, primary screen, cell-based, CHO-XBP1 luciferase reporter, luminescence, uHTS | IRE1-XBP1 UPR activation; percent of tunicamycin response, DMSO as zero | activation, % at 20 µM | 330,000 tested, 0.33% active | AID 463104, 2010;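 active means versus positive control, 20 µM dose yields 30% or more activation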;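 further: 100% = tunicamycin at 10 µg/mL and 0% = DMSO only wells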
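Assay system: IRE1-XBP1 luciferase reporter CHO line. Input: 1000 cells/well. Buffer or medium: F12 with 10% serum. Doses: 20 µM, 1% DMSO. Times: overnight seeding at 37 °C, 6 h compound treatment at 37 °C. Technique: Steady-Glo luciferase glow luminescence, 10 min after reagent addition.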
UCH37 inh: inhibitors of human UCH37 deubiquitinase, primary screen, biochemical, Ub-AMC cleavage, fluorescence | 330,000 tested, 0.33% active | inhibition, % (concentration not given with the values) | purified proteasome/UCH37 | Ubiquitin carboxyl-terminal hydrolase isozyme L5 (Homo sapiens), Q9Y5K5;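 active means mean inhibition over replicate wells above about 20%, limit read from the data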;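 further: 0% = compound-free wells with enzyme and 100% = wells lacking proteasome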
Target sequence (Q9Y5K5 whole entry, looked up): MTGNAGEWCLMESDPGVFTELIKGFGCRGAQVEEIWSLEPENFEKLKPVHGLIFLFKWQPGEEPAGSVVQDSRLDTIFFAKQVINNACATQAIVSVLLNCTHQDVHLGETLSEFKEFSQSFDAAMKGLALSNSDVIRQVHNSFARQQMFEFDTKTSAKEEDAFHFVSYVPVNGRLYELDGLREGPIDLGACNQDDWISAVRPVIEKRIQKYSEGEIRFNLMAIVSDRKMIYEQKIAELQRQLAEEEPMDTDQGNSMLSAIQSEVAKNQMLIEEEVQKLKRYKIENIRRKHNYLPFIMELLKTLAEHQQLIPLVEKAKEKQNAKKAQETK
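Schedule: 30 min plus 25 min, room temperature / Material: human UCH37 within purified proteasomes / Technique: AMC fluorescence intensity at 355/460 nm / Buffer or medium: pH 7.4 Tris-HCl (50 mM) with ovalbumin, ATP-MgCl2, DTT / Controls: wells without proteasome as full block, compound-free enzyme plus substrate as uninhibited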
An asterisk follows results filed as active; . = no result shown.

SMILES	CTSL1 counter	CHOP inhibitor	UPR CHOP act	XBP1 UPR activ	UCH37 inh
O=c1c2c(nc3n1CCCCC3)-c1ccccc1CC21CCCCC1	2	-7	3	-1	6
COc1ccc(-c2nnc(SCC(=O)Nc3ccccc3OC)o2)cc1	1	33	-4	1	1
CN1CCN(C2CCN(Cc3ccc(O)c4ncccc34)CC2)CC1	.	.	-1	-1	-1
CN(C)CCOC(=O)C12CC3CC(CC(C3)C1)C2	-4	-2	0	0	0
CCCc1nc2sc3c(=O)n(N)cnc3c2c2c1CCCC2	-1	74*	4	6	-5
CCCCCCOc1ccc(N2C(=O)CC(N3CCN(CCN=CC4C(=O)CC(C)(C)CC4=O)CC3)C2=O)cc1 (stereo not drawn)	7	71*	1	-2	1
O=C(Cc1ccccc1)NNC(=O)Nc1cccc(Cl)c1	-1	18	0	0	2
Cc1ccc2c(cnn2C(=O)CCCC(=O)NCc2ccc(F)cc2)c1	87*	.	1	0	1
O=C(CN1CCN(S(=O)(=O)c2ccccc2)CC1)Nc1cccc(C(F)(F)F)c1	-5	79*	-1	-2	4
c1ccc(OCc2noc(CN3CC[C@@H]4CCCC[C@H]4C3)n2)cc1	-5	75*	0	1	2
O=C(Nc1ccc2c(c1)C(=O)N(CC1CCCO1)C2=O)c1cccc(Br)c1 (stereo not drawn)	5	73*	3	2	-164
CCN1CCN(C(c2cc3cccc(C)c3[nH]c2=O)c2nnnn2Cc2ccccc2)CC1 (stereo not drawn)	2	14	-1	0	-19
CCn1cc(Cl)c(C(=O)N2N=C3/C(=C/c4cccs4)CCCC3C2c2cccs2)n1 (stereo not drawn)	1	83*	1	0	-20
COc1ccc(OC)c(C(=O)CSc2nccc(-c3ccc(Br)cc3)n2)c1	5	80*	-1	5	-33
CC1=C(C#N)c2nc(N)c(C#N)c(C)c2/C1=C\c1ccc(-c2ccccc2C(=O)O)o1	.	10	.	.	22*
CCCCCc1cc(=O)oc2c(C(CCN3CCN(c4ccccc4)CC3)c3ccc4c(c3)OCO4)c(OC)cc(OC)c12 (stereo not drawn)	33*	-48	0	-4	-1
COc1ccc(C=Nn2c(C)nnc2C)c(OC)c1	.	.	.	.	-1
COC(=O)C1=C(C)N(C)C(C)=C(C(=O)OC)C1c1ccc(Cl)cc1	2	72*	-1	-2	-10
O=C1CSC(=S)N1N=Cc1ccc2c(c1)OCCO2	.	.	.	.	10
O=C(NN=Cc1cccnc1)C1CCCN(S(=O)(=O)c2ccccc2)C1 (stereo not drawn)	.	.	.	.	2
CN1CCc2c(C#N)c(N3CCCCC3)nc(NCc3ccccc3)c2C1	1	84*	0	0	-23
O=S(=O)(NCc1ccc2c(c1)OCO2)c1ccc2c(c1)oc1ccccc12	2	95*	0	-3	4
Cc1ccc(NC(=O)c2nnn(CC(=O)Nc3ccc4c(c3)OCO4)c2N)cc1C	0	.	2	1	2
COc1cc2nc(N3CCNCC3)nc(N)c2cc1OC	-1	70*	-2	2	-144
Cc1ccc(N2CCN(CC(O)COc3cccc4ccccc34)CC2)cc1 (stereo not drawn)	5	86*	-1	1	4
SMILES	CTSL1 counter	CHOP inhibitor	UPR CHOP act	XBP1 UPR activ	UCH37 inh
O=C(Nc1cc(Cl)ccc1Cl)C1CC(=O)N(c2ccc(Br)cc2)C1 (stereo not drawn)	4	70*	1	0	3
CC(C)(C)c1ccc(/C=N/OCC(=O)NCc2ccc(F)cc2)cc1	2	75*	1	0	.
CC(=NN=C(N)c1nonc1N)c1ccc2c(c1)OCO2	.	.	.	.	6
O=C(Nc1ncccn1)c1cc([N+](=O)[O-])cc([N+](=O)[O-])c1	4	-9	4	-2	2
CCC(C)n1cnc2c(c1=O)c1nc3ccccc3nc1n2-c1ccc2c(c1)OCCO2 (stereo not drawn)	0	83*	-1	-2	-13
Cc1ccc(SCC(=O)Nc2ccc(-c3nnc(-c4ccco4)o3)cc2)cc1	6	75*	3	4	-2
CC(=O)Nc1cccc(C(=O)NN=Cc2ccc(C)o2)c1	.	.	.	.	8
COCCNC(=O)/C(C#N)=C\c1ccc(CNC(=O)C(=O)Nc2ccc(C)c(C)c2)o1	2	35	-1	-2	6
